Shown are actives, neighbours in structure and some others; about 2.2% of the full set was active somewhere.
GalR3 antagonist: human GalR3 antagonism; O60755; HEK293 GalR3-CNG cAMP membrane potential fluorescence; galR3 body fused to GalR1 C-terminus; inhibition, % at 3 µM; hit rate 0.44% among 360,000;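 active = inhibition above the screen-wide average plus 3 SD, cut at about 13% in these data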;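 note: forskolin and galanin both at EC90 stimulate the cells; cAMP rise reported by CNG channel membrane potential dye signal; 0% = forskolin plus galanin with DMSO and 100% = forskolin alone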
Target sequence (O60755 1-299 limits assumed): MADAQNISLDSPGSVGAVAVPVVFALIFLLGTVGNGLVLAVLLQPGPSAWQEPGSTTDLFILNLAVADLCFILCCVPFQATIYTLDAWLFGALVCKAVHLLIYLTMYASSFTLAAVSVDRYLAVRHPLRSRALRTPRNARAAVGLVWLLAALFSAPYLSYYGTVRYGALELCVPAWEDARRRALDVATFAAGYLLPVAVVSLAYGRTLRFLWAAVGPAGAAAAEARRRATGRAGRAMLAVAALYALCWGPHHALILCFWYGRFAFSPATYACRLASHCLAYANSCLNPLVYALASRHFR
V-ATPase pH: alters yeast V-ATPase proton transport; AID 504577; S. cerevisiae, pHLuorin cytosolic pH fluorescence; hit rate 0.37% among 350,000; response, % at 10 µM; in the data active = response mostly above about 7.3%, no sharp cut-off; inactive = mostly below about 5.4%; note: actives read high
Env fusion inh: HIV envelope-mediated fusion inhibition | HeLa-JRFL Env/CEM21 cell fusion, luciferase | inhibition, % at 12.3 µM | hit rate 1.1% among 360,000;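 active = mean replicate inhibition score of at least 50 and every replicate individually at or above 50; inconclusive = only one of the two criteria met; inactive = mean below 50 and not all replicates reaching 50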;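 note: 0% = plate neutral controls and 100% = maraviroc near 300 nM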
NR2E3 ag-1: activates human NR2E3 receptor; Q9Y5X4; CHO-S Gal4-NCOR/VP16-NR2E3 two-hybrid, luciferase; inhibition of corepressor binding, % at 3.98 µM; hit rate 0.35% among 360,000; AID 602229;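 active = inhibition above the mean of all tested compounds plus 3 SD, cut at about 70% in these data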;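 note: 0% = DMSO with NR2E3 transfected cells and 100% = cells lacking NR2E3 construct; higher means lower luciferase signal from less NR2E3 corepressor binding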
Target sequence (Q9Y5X4 whole entry, looked up, the tested form may be a part): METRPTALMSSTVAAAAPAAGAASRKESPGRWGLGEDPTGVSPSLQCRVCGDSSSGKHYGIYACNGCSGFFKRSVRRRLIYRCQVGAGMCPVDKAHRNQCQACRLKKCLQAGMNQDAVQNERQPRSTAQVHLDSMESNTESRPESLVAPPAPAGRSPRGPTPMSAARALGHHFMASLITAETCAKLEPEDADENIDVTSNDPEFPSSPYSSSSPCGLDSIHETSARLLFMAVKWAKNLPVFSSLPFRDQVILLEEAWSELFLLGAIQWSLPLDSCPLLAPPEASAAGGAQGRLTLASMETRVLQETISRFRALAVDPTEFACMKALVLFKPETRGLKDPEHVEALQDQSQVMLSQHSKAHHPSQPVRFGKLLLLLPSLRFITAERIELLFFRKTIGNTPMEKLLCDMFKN
NR2E3 ag-2: NR2E3 (human) agonism. Q9Y5X4. GST-NR2E3/biotin-RetCOR TR-FRET, 1536-well. inhibition of corepressor binding, % at 4.78 µM. hit rate 0.12% among 320,000. AID 2300;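 active = percent inhibition above the cutoff of mean plus 3 SD of all tested compounds, set per screening campaign, cut at about 20% in these data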;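 note: 0% = DMSO wells and 100% = biotin wells as full block of FRET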
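Test system – NR2E3–RetCOR corepressor complex · Quantity – NR2E3 fusion 1.35 nM · Buffer or medium – Tris pH 7.5 · Incubation – Compound–protein incubation for 5 h at 4 °C · Technique – TR-FRET, Eu(K)-anti-GST donor, streptavidin-D2 acceptor, ex 340, em 617/671 nm · Evaluation – percent inhibition of 671/617 nm emission ratio versus biotin and DMSO controls · Plate – 1536-well format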
GAA850 FXN act: frataxin GAA850 promoter activation | HEK293 lucGAA850 FXN promoter luciferase reporter, 24 h; percent of 10 µM SAHA response | activation, % at 6 µM | hit rate 0.56% among 360,000;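 active = activation above the average of all compounds screened plus 3 SD, cutoff fixed separately per campaign, cut at about 7.5% in these data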;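 note: 0% = DMSO wells and 100% = 10 µM SAHA wells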
NR2E3 ag confirm: confirmation of human NR2E3 nuclear receptor agonists; hit rate 39% among 360; AID 2379; cell-free NR2E3 corepressor release, TR-FRET, 5 h; activation (reported as inhibition), % at 3.98 µM; shares compounds with NR2E3 ag-2; in the data active = activation above about 20%
PPARg-NCOR2 ctr: counter-screen for NR2E3 agonists: human PPARgamma-NCOR2 interaction agonists. inhibition, % at 3.98 µM. hit rate 45% among 360. TR-FRET PPARg-NCOR2 coregulator interaction, biochemical. shares compounds with NR2E3 ag-2; in the data active = inhibition above about 20%;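 note: 0% = DMSO vehicle and 100% = wells without protein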
An asterisk follows results filed as active; ? = inconclusive; . = not tested or not shown; [ ] = dose if it differs, or a comment.

SMILES | GalR3 antagonist | V-ATPase pH | Env fusion inh | NR2E3 ag-1 | NR2E3 ag-2 | GAA850 FXN act | NR2E3 ag confirm | PPARg-NCOR2 ctr
CC(C)C#Cc1cnc2c(c1)C(=O)N([C@@H](C)CO)C[C@@H](C)[C@H](CN(C)S(=O)(=O)c1cn(C)cn1)O2 | . | . | -21.0[16.7 µM] | . | . | . | . | .
Cc1nc(-c2ccc(Br)cc2)ccc1C(=O)O | 1.5 | 1.5 | -139.8 | -6.5 | 24.7* | -0.9 | 19.4 | 17.5
Cc1cc(C)c(Cn2c(=O)n(CCCC(=O)NCc3ccco3)c(=O)c3sccc32)c(C)c1 | -2.5 | 3.0 | -467.4 | 7.8 | 26.9* | -2.1 | 3.6 | -4.6
CCc1cccc(NC(=O)CCCCCC2NC(=O)NC2C)c1 (stereo not drawn) | 3.2 | 2.1 | 1.9 | -7.1 | 86.0* | 2.3 | 90.3* | 91.7*
Nc1ncnc2c1ncn2[C@H]1C[C@H](O)[C@@H](CO)O1 | -0.8 | -1.5 | . | -19.9 | 1.7 | -1.0 | . | .
Cc1nc2ccc(Br)cc2c(-c2ccccc2)c1C(=O)O | 10.6 | -2.2 | 18.1 | 0.9 | 46.5* | 2.4 | 58.6* | 54.0*
Cc1c2cc(O)c(=O)cc-2oc2cc(O)c(O)cc12 | -6.5 | 205.7* | . | -15.3 | 39.5* | -3.3 | 20.3* | -14.1
c1coc(-c2nc(-c3ccco3)c(-c3ccco3)nc2-c2ccco2)c1 | -3.5 | -3.5 | -3.9 | -2.2 | 41.7* | 0.3 | -3.0 | -4.5
Cc1ccc(C(=O)C2=C(O)C(=O)N(CCCn3ccnc3)C2c2ccc(OC(C)C)cc2)o1 (stereo not drawn) | -6.3 | 4.3 | . | -7.7 | 28.5* | 3.9 | 4.8 | 2.9
COc1ccccc1CNC(=O)c1cccc(S(=O)(=O)N2CCN(c3ccc(F)cc3)CC2)c1 | -2.2 | 3.3 | 17.1 | -5.1 | 2.3 | -3.0 | . | .
O=S(=O)(Nc1nc2cc3c(cc2nc1Cl)OCCO3)c1ccccc1 | 2.8 | 0.9 | -5.1 | -16.7 | 29.9* | 0.0 | 11.3 | 13.5
C[C@@H]1CCCCO[C@@H](CN(C)C(=O)Nc2ccc(C(F)(F)F)cc2)[C@@H](C)CN([C@H](C)CO)C(=O)c2cc(NS(=O)(=O)c3ccc(Cl)cc3)ccc2O1 | -2.6 | . | -1.4[16.7 µM] | . | . | . | . | .
N#CCC(N)=C(C#N)C#N | . | 5.2 | . | -26.6 | 25.5* | 0.2 | 0.0 | 8.2
CN(CC(=O)NCCC1=CCCCC1)S(=O)(=O)c1ccc2c(c1)c(=O)n(C)c(=O)n2C | 0.9 | -6.1 | 2.0 | 3.9 | 24.5* | 0.6 | -4.9 | -6.1
COC(=O)CNC(c1ccccc1)c1cc(Br)ccc1NC(=O)OCc1ccccc1 (stereo not drawn) | -1.6 | 0.4 | . | -6.9 | 0.2 | -0.9 | . | .
CCOC(=O)C1=C(C)NC2=C(C(=O)CCC2)C1c1coc2ccccc2c1=O (stereo not drawn) | -8.0 | 1.5 | . | -11.5 | 1.0 | 1.8 | . | .
S=c1nc(Cc2ccccc2)[nH]c2ccccc12 | 3.3 | 4.3 | 9.6 | -6.7 | 22.9* | 2.6 | -3.6 | 7.7
C[C@@H]1CCCCO[C@@H](CN(C)S(=O)(=O)c2cccs2)[C@@H](C)CN([C@@H](C)CO)C(=O)c2cc(NC(=O)CCCN(C)C)ccc2O1 | . | . | 11.5[16.7 µM] | . | . | . | . | .
CC1=NN(Cc2ccccc2)C(=O)C1 | -9.1 | -3.0 | 4.6 | -17.1 | 19.6* | -2.6 | -8.2 | -10.1
O=C(O)C1C2C=CC(O2)C1C(=O)Nc1ccc2c(c1)OCCO2 (stereo not drawn) | . | . | . | . | 3.3 | . | . | .
Cc1cc(C(=O)OCC(=O)c2ccc(Br)s2)no1 | . | 0.6 | . | -10.2 | 24.8* | -0.3 | 5.6 | 14.0
CCCCC(CCC(=O)O)(C(=O)OCC)c1csc(Nc2ccccc2)n1 (stereo not drawn) | . | 3.1 | . | -14.9 | 1.4 | -0.9 | . | .
C[C@@H]1CN([C@@H](C)CO)C(=O)Cc2cc(NC(=O)c3ccncc3)ccc2O[C@@H]1CN(C)CC1CC1 | . | . | 12.1[16.7 µM] | . | . | . | . | .
Cc1ccc(C(=O)C2=C(O)C(=O)N(Cc3cccnc3)C2c2ccc(Br)cc2)o1 (stereo not drawn) | -1.5 | -1.4 | . | 16.2 | 20.9* | -0.7 | 21.6* | 18.4
Cc1ccc(C(=O)C2=C(O)C(=O)N(Cc3cccnc3)C2c2ccc(Cl)c(Cl)c2)o1 (stereo not drawn) | . | -5.0 | . | -3.8 | 31.9* | 0.7 | 23.1* | 20.4*
SMILES | GalR3 antagonist | V-ATPase pH | Env fusion inh | NR2E3 ag-1 | NR2E3 ag-2 | GAA850 FXN act | NR2E3 ag confirm | PPARg-NCOR2 ctr
C[C@H]1CN([C@@H](C)CO)C(=O)c2cccc(NS(=O)(=O)c3cn(C)cn3)c2O[C@@H]1CN(C)Cc1ccc(C(=O)O)cc1 | . | . | 17.4[16.7 µM] | . | . | . | . | .
Cn1nc(C(=O)N2CCC(C(N)=O)CC2)c2c1-c1ccccc1SC2 | -0.6 | -2.5 | -4.8 | -18.8 | 26.7* | 0.6 | -6.8 | 4.0
N#CC(=Cc1ccc(O)cc1)C(N)=C(C#N)C#N | . | 0.3 | 7.0 | -8.1 | 22.7* | -0.7 | -4.1 | 5.7
CC(C)c1nc2sc3c(=O)[nH]c(=S)[nH]c3c2c2c1CCCC2 | -6.8 | -0.1 | -9.8 | -19.1 | 23.7* | 0.4 | 44.7* | 43.6*
C[C@@H]1CN([C@H](C)CO)C(=O)c2cc(C#CCN(C)C)cnc2O[C@H]1CN(C)C(=O)CN1CCOCC1 | . | . | 9.2[16.7 µM] | . | . | . | . | .
COc1cccc(C(=O)Nc2cc(NC(=O)c3ccco3)ccc2OC)c1 | -2.1 | -2.9 | -29.2 | -16.9 | 1.2 | -0.4 | . | .
CC1(Cc2ccc(S(C)(=O)=O)cc2)C(=O)Nc2ccc(Cl)cc21 (stereo not drawn) | 0.5 | . | . | -17.9 | . | -1.6 | . | .
CCOC(=O)Cc1csc(-n2sc3ccccc3c2=O)n1 | -5.8 | 2.8 | . | -29.8 | 32.0* | -4.1 | 17.9 | 22.1*
C[C@@H]1CN([C@@H](C)CO)C(=O)c2cc(N(C)C)ccc2O[C@@H](C)CCCCO[C@H]1CN(C)C | . | . | 0.9[16.7 µM] | . | . | . | . | .
Cc1noc(C)c1S(=O)(=O)Nc1ccc2c(c1)C(=O)N([C@@H](C)CO)C[C@@H](C)[C@H](CN(C)C(=O)c1ccccc1)OCCCC[C@H](C)O2 | . | . | 15.1[16.7 µM] | . | . | . | . | .
COc1cccc2c1NC(C(=O)O)C1CC=CC21 (stereo not drawn) | . | 1.0 | . | -0.1 | 22.5* | -0.2 | 5.4 | 13.9
CCOC(=O)c1c(NC(=O)CSc2nnc(Cc3ccccc3)o2)sc(C(C)=O)c1C | -6.3 | -0.9 | 10.4 | 10.4 | 31.8* | 0.5 | -4.8 | 4.7
COc1ccc(S(=O)(=O)Nc2ccc3c(c2)C(=O)N([C@H](C)CO)C[C@H](C)[C@H](CN(C)Cc2ccc(C(F)(F)F)cc2)OCCCC[C@H](C)O3)cc1 | . | . | 46.9[16.7 µM] | . | . | . | . | .
C[C@H](CO)N1C[C@H](C)[C@H](CN(C)CC2CCCCC2)Oc2c(NC(=O)c3ccncc3)cccc2C1=O | . | . | 12.0[16.7 µM] | . | . | . | . | .
COc1ccc(-c2nnc3n2N=C(C)CS3)cc1OC | -5.0 | -1.4 | 7.7 | -19.1 | -4.2 | 0.8 | . | .
C=CCc1c(C)nc(SC)nc1Nc1ccc(C)cc1 | -2.3 | 2.1 | . | 12.1 | 25.0* | -0.2 | -4.3 | -5.5
COC(=O)c1sc(N2C(=O)C(O)=C(C(=O)c3ccc(C)o3)C2c2ccc([N+](=O)[O-])cc2)nc1C (stereo not drawn) | 7.8 | -1.0 | 22.1 | -23.1 | 7.1 | 0.3 | . | .

Screening data (PubChem BioAssay)
